The text below walks through data of ChEMBL document CHEMBL3792366, “Role of disulfide linkage in action of bis(dialkylaminethiocarbonyl)disulfides as potent double-Edged microbicidal spermicide: Design, synthesis and biology” (Eur J Med Chem, 2016).

Experiment [1] can be described thus: Spermicidal activity in human sperms assessed as motility measured within 30 secs by phase contrast microscopy. The format is functional, Sperm. Put shortly: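 Liquefied human semen (0.05 mL) was added to 0.25 mL test solution and vortexed 10 s at low speed. Motile sperm were scored visually under phase contrast in five fields within 30 s; assays in triplicate; MEC = minimum effective concentration.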

For a further experiment, the system named is Sporothrix schenckii. In words: Antifungal activity against Sporothrix schenckii after 48 hrs by broth microdilution method. The class given is functional. The method in brief:
(§1)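 NCCLS broth microdilution in RPMI 1640 buffered with MOPS; starting inoculum 1–5 × 10^3 CFU/mL; plates incubated at 35 °C; MIC read after 48 h.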
Background: In broth dilution the organism is exposed to a series of concentrations in liquid medium.

The subject of experiment [2] is Trichophyton mentagrophytes. In words: Antifungal activity against Trichophyton mentagrophytes after 48 hrs by broth microdilution method. The format is functional. The method in brief:
as §1

The test system of a further experiment is Candida parapsilosis. In words: Antifungal activity against Candida parapsilosis ATCC 22019 after 48 hrs by broth microdilution method. Particulars: Lodderomyces parapsilosis, ATCC 22019, 48 h. The class given is functional. Put shortly:
as §1

The subject of experiment [3] is Trichomonas vaginalis. In words: Antitrichomonas activity against trophozoite stage of Trichomonas vaginalis clinical isolate assessed as cell viability under anaerobic condition after 48 hrs by trypan blue exclusion assay. The class given is functional. The method in brief:
(§2)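 Log-phase T. vaginalis grown in TYM with 10% FCS, vitamin mix and penicillin/streptomycin at 37 °C. Compounds were made as 100 µg/mL DMSO stocks and serially diluted in TYM down to 0.1 µg/mL; DMSO/TYM served as vehicle. Parasites were incubated anaerobically at 37 °C, and viability was checked by trypan blue exclusion from 3 to 48 h. MIC = lowest concentration killing all cells by 48 h; each test was repeated three times.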

Experiment [4] concerns Trichomonas vaginalis. In words: Antitrichomonas activity against metronidazole-resistant trophozoite stage of Trichomonas vaginalis ATCC 50143 assessed as cell viability under anaerobic condition after 48 hrs by trypan blue exclusion assay. The class given is functional. To be noted: ATCC 50143, 48 h. The method in brief:
as §2

In a further experiment the test system is Cryptococcus neoformans. In words: Antifungal activity against Cryptococcus neoformans after 48 hrs by broth microdilution method. The format is functional. The method in brief:
as §1

Experiment [5] deals with Trichomonas vaginalis. In words: Potency index, ratio of metronidazole MIC to compound MIC for metronidazole-resistant trophozoite stage of Trichomonas vaginalis ATCC 50143. The class given is functional.
The test system of a further experiment is Candida albicans. In words: Antifungal activity against Candida albicans after 48 hrs by broth microdilution method. The class given is functional. The method in brief:
as §1

In brackets after ≈: the same amount, converted by molar mass.

By MIC is commonly meant the lowest concentration found to suppress growth.

For `CCOC(=O)N1CCN(C(=S)SSC(=S)N2CCN(C(=O)OCC)CC2)CC1`, the MEC in experiment [1] is 1%. Further, the minimum inhibitory concentration (MIC) in the experiment on Sporothrix schenckii was found to be 107 µM (≈ 49.8 µg/mL); in [2], 107 µM (≈ 49.8 µg/mL); with Candida parapsilosis, 53.4 µM (≈ 24.9 µg/mL); in the experiment with Trichomonas vaginalis [3], 13.3 µM (≈ 6.21 µg/mL); in the experiment on Trichomonas vaginalis [4], 13.3 µM (≈ 6.21 µg/mL); with Cryptococcus neoformans, 26.7 µM (≈ 12.5 µg/mL). Moreover, in the experiment with Candida albicans, it took 53.4 µM (≈ 24.9 µg/mL) to inhibit growth (MIC). In addition, in the experiment on Trichomonas vaginalis [5], the Ratio is 8.

For the molecule `CC1CCN(C(=S)SSC(=S)N2CCC(C)CC2)CC1`, in experiment [1], the MEC amounted to 1%. Moreover, the MIC against Sporothrix schenckii was 35.8 µM (≈ 12.5 µg/mL); in experiment [2] it was 35.8 µM (≈ 12.5 µg/mL); in the experiment on Candida parapsilosis it was 143 µM (≈ 49.9 µg/mL); in the experiment with Trichomonas vaginalis [3] it was 35.8 µM (≈ 12.5 µg/mL); with Trichomonas vaginalis [4] it was 35.8 µM (≈ 12.5 µg/mL); in the experiment on Cryptococcus neoformans it was 8.9 µM (≈ 3.1 µg/mL). In the experiment on Candida albicans, this molecule showed an MIC of 17.9 µM (≈ 6.24 µg/mL). For the same molecule, the Ratio in the experiment on Trichomonas vaginalis [5] was determined as 4.

As for `S=C(SSC(=S)N1CCCC1)N1CCCC1` [BIS(PYRROLIDINYLTHIOCARBONYL)DISULFIDE], in [1], the MEC was determined as 1%. The MIC was determined as 21.3 µM (≈ 6.23 µg/mL) against Sporothrix schenckii; 10.6 µM (≈ 3.1 µg/mL) in experiment [2]; 21.3 µM (≈ 6.23 µg/mL) with Candida parapsilosis; 10.6 µM (≈ 3.1 µg/mL) in the experiment with Trichomonas vaginalis [3]; 10.6 µM (≈ 3.1 µg/mL) in the experiment on Trichomonas vaginalis [4]; 2.6 µM (≈ 0.761 µg/mL) in the experiment on Cryptococcus neoformans. The MIC against Candida albicans worked out at 10.6 µM (≈ 3.1 µg/mL). For the same molecule, the Ratio with Trichomonas vaginalis [5] is recorded as 16.

As to `S=C(SSC(=S)N1CCOCC1)N1CCOCC1`, the MEC in experiment [1] was found to be 0.1%. Further, the MIC is 76.9 µM (≈ 25 µg/mL) in the experiment on Sporothrix schenckii; 38.4 µM (≈ 12.5 µg/mL) in [2]; 76.9 µM (≈ 25 µg/mL) in the experiment with Candida parapsilosis; 9.6 µM (≈ 3.12 µg/mL) with Trichomonas vaginalis [3]; 9.6 µM (≈ 3.12 µg/mL) in the experiment on Trichomonas vaginalis [4]; 38.4 µM (≈ 12.5 µg/mL) against Cryptococcus neoformans. In the experiment with Candida albicans, this molecule had an MIC of 76.9 µM (≈ 25 µg/mL). Further, the Ratio with Trichomonas vaginalis [5] stood at 16.

As to `COc1ccccc1N1CCN(C(=S)SSC(=S)N2CCN(c3ccccc3OC)CC2)CC1`, the MEC in experiment [1] was 1%. The MIC in the experiment on Sporothrix schenckii is 46.7 µM (≈ 25 µg/mL); in experiment [2], 93.4 µM (≈ 50 µg/mL); against Candida parapsilosis, above 93.4 µM; in the experiment on Trichomonas vaginalis [3], above 186 µM; with Trichomonas vaginalis [4], above 186 µM; in the experiment with Cryptococcus neoformans, 23.3 µM (≈ 12.5 µg/mL). In the experiment on Candida albicans, this molecule showed an MIC of 46.7 µM (≈ 25 µg/mL).

On to `CCCCCCCCCCCCCCCCN1CCN(C(=S)SSC(=S)N2CCN(CCCCCCCCCCCCCCCC)CC2)CC1`, for which the MEC in [1] turned out to be 1%. The MIC was 16.2 µM (≈ 12.5 µg/mL) in the experiment with Sporothrix schenckii; 16.2 µM (≈ 12.5 µg/mL) in [2]; above 64.8 µM with Candida parapsilosis; above 129 µM with Trichomonas vaginalis [3]; above 129 µM with Trichomonas vaginalis [4]; 64.8 µM (≈ 50 µg/mL) against Cryptococcus neoformans. In the experiment with Candida albicans, this molecule gave an MIC of 64.8 µM (≈ 50 µg/mL).

As to `S=C(SCc1ccccc1)N1CCN(C(=S)SSC(=S)N2CCN(C(=S)SCc3ccccc3)CC2)CC1`, in experiment [1], the MEC is recorded as above 1%. Also, the MIC is above 76.3 µM against Sporothrix schenckii; above 76.3 µM in experiment [2]; above 76.3 µM against Candida parapsilosis; 95.4 µM (≈ 62.5 µg/mL) in the experiment with Trichomonas vaginalis [3]; 95.4 µM (≈ 62.5 µg/mL) in the experiment on Trichomonas vaginalis [4]; above 76.3 µM with Cryptococcus neoformans. Besides, in the experiment on Candida albicans, the minimal inhibitory concentration (MIC) is above 76.3 µM.

Turning to `CC(C)(C)OC(=O)N1CCN(C(=S)SSC(=S)N2CCN(C(=O)OC(C)(C)C)CC2)CC1`, the MEC in experiment [1] is above 1%. The minimal inhibitory concentration (MIC) in the experiment on Sporothrix schenckii was above 91.7 µM; in experiment [2], above 91.7 µM; against Candida parapsilosis, above 91.7 µM; with Trichomonas vaginalis [3], above 183 µM; with Trichomonas vaginalis [4] it was above 183 µM; against Cryptococcus neoformans it was above 91.7 µM. The same molecule returned an MIC against Candida albicans above 91.7 µM.

Take `CCCCSC(=S)N1CCN(C(=S)SSC(=S)N2CCN(C(=S)SCCCC)CC2)CC1`: the MEC in experiment [1] was above 1%. Further, the minimal inhibitory concentration (MIC) against Sporothrix schenckii was 85.1 µM (≈ 50 µg/mL); in [2], 42.5 µM (≈ 24.9 µg/mL); with Candida parapsilosis, 42.5 µM (≈ 24.9 µg/mL); with Trichomonas vaginalis [3], above 170 µM; with Trichomonas vaginalis [4] it was above 170 µM; against Cryptococcus neoformans, 85.1 µM (≈ 50 µg/mL). In the experiment with Candida albicans, this molecule displayed an MIC above 85.1 µM.

For `S=C(SSC(=S)N1CCCCCC1)N1CCCCCC1`, the MEC in [1] is listed as above 1%. Further, the MIC came out at 17.9 µM (≈ 6.24 µg/mL) in the experiment on Sporothrix schenckii; 17.9 µM (≈ 6.24 µg/mL) in experiment [2]; 143 µM (≈ 49.9 µg/mL) in the experiment on Candida parapsilosis; 286 µM (≈ 99.7 µg/mL) in the experiment with Trichomonas vaginalis [3]; 35.8 µM (≈ 12.5 µg/mL) in the experiment with Trichomonas vaginalis [4]; 4.4 µM (≈ 1.53 µg/mL) against Cryptococcus neoformans. This molecule also gave an MIC in the experiment with Candida albicans of 8.9 µM (≈ 3.1 µg/mL). Also, in the experiment with Trichomonas vaginalis [5], the Ratio came to 4.
